# Results: ChEMBL document CHEMBL1139389, “Discovery of the Poly(ADP-ribose) polymerase (PARP) inhibitor 2-[(R)-2-methylpyrrolidin-2-yl]-1H-benzimidazole-4-carboxamide (ABT-888) for the treatment of cancer” (J Med Chem, 2009)
# Columns and labels:
# [1] = Protein binding in Beagle dog plasma at 5 uM; assay type: ADME, cell-free, Canis lupus familiaris; conditions: read-out: PPB (converted)
# [2] = Protein binding in cynomolgus monkey plasma at 5 uM; assay type: ADME, cell-free, Macaca fascicularis; conditions: read-out: PPB (converted)
# B16-F10 [3] = assay: Antitumor activity against mouse B16F10 cells xenografted in C57BL/6 mouse assessed as tumor volume at 12.5 mg/kg/day, po after 14 days; assay type: functional
# B16-F10 [4] = assay: Antitumor activity against mouse B16F10 cells xenografted in C57BL/6 mouse assessed as growth inhibition at 12.5 mg/kg/day, po after 14 days relative to control; assay type: functional
# B16-F10 [5] = assay: Potentiation of temozolomide-induced cytotoxicity against mouse B16F10 cells xenografted in C57BL/6 mouse assessed as growth inhibition at 12.5 mg/kg/day, po after 17 days relative to temozolomide monotherapy; assay type: functional
# Outline: (§1)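 B16F10 syngeneic model: 6×10^4 cells in 50% matrigel injected sc into the flank of 6–8 week old female C57BL/6 mice (20 g), allocated to groups by injection order. Inhibitor given po bid days 6–11 at 1, 5 or 12.5 mg/kg/day; temozolomide 50 mg/kg/day po qd days 6–11. Tumor volume by caliper as L×W²/2; TGI versus temozolomide alone.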
# B16-F10 [6] = assay: Potentiation of temozolomide-induced cytotoxicity against mouse B16F10 cells xenografted in C57BL/6 mouse assessed as growth inhibition at 5 mg/kg/day, po after 17 days relative to temozolomide monotherapy; assay type: functional; outline: as §1
# B16-F10 [7] = assay: Potentiation of temozolomide-induced cytotoxicity against mouse B16F10 cells xenografted in C57BL/6 mouse assessed as growth inhibition at 1 mg/kg/day, po after 17 days relative to temozolomide monotherapy; assay type: functional; outline: as §1
# MX1 [8] = assay: Potentiation of carboplatin-induced cytotoxicity against human MX1 cells xenografted in SCID mouse assessed as growth inhibition at 1 mg/kg/day, sc osmotic minipump after 42 days relative to carboplatin monotherapy; assay type: functional; conditions: route subcutaneous
# Outline: (§2)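 MX-1 xenograft: 0.2 cc of 1:10 tumor brei injected sc into the flank of female SCID mice on day 0; size-matched on day 15, 10 mice/group. Inhibitor 1–50 mg/kg/day by sc osmotic minipump for 14 days from day 18; carboplatin 10 mg/kg ip on days 20, 24 and 28. Caliper volumes as L×W²/2; TGI relative to carboplatin alone.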
# MX1 [9] = assay: Potentiation of carboplatin-induced cytotoxicity against human MX1 cells xenografted in SCID mouse assessed as growth inhibition at 12.5 mg/kg/day, sc osmotic minipump after 42 days relative to carboplatin monotherapy; assay type: functional; conditions: route subcutaneous; outline: as §2
# MX1 [10] = assay: Potentiation of carboplatin-induced cytotoxicity against human MX1 cells xenografted in SCID mouse assessed as growth inhibition at 5 mg/kg/day, sc osmotic minipump after 42 days relative to carboplatin monotherapy; assay type: functional; conditions: route subcutaneous; outline: as §2
# MX1 [11] = assay: Potentiation of cyclophosphamide-induced cytotoxicity against human MX1 cells xenografted in SCID mouse assessed as growth inhibition at 5 mg/kg/day, sc osmotic minipump after 48 days relative to cyclophosphamide monotherapy; assay type: functional; conditions: route subcutaneous
# Outline: (§3)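 Female SCID mice bearing sc MX-1 brei (0.2 cc of 1:10, day 0), size-matched on day 15, 10 per group. Inhibitor 5, 12.5 or 25 mg/kg/day by sc osmotic minipump for 14 days from day 18; cyclophosphamide 12.5 mg/kg ip on days 20, 24 and 28. Volumes from caliper L×W²/2; TGI versus cyclophosphamide alone.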
# MX1 [12] = assay: Potentiation of cyclophosphamide-induced cytotoxicity against human MX1 cells xenografted in SCID mouse assessed as growth inhibition at 12.5 mg/kg/day, sc osmotic minipump after 48 days relative to cyclophosphamide monotherapy; assay type: functional; conditions: route subcutaneous; outline: as §3
# MX1 [13] = assay: Potentiation of cyclophosphamide-induced cytotoxicity against human MX1 cells xenografted in SCID mouse assessed as growth inhibition at 25 mg/kg/day, sc osmotic minipump after 48 days relative to cyclophosphamide monotherapy; assay type: functional; conditions: route subcutaneous; outline: as §3
# MX1 [14] = assay: Potentiation of carboplatin-induced cytotoxicity against human MX1 cells xenografted in SCID mouse assessed as growth inhibition at 50 mg/kg/day, sc osmotic minipump after 42 days relative to carboplatin monotherapy; assay type: functional; conditions: route subcutaneous; outline: as §2
# MX1 [15] = assay: Potentiation of carboplatin-induced cytotoxicity against human MX1 cells xenografted in SCID mouse assessed as growth inhibition at 25 mg/kg/day, sc osmotic minipump after 42 days relative to carboplatin monotherapy; assay type: functional; conditions: route subcutaneous; outline: as §2
# [16] = Oral bioavailability in CD1 mouse at 10 mg/kg; assay type: ADME, organism-based; conditions: in vivo
# Outline: (§4)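 Mouse PK: oral dose 10 mg/kg in 2.5% EtOH, 1 drop Tween-80, 25% PEG400 in PBS; iv dose 3 mg/kg in 2.5% EtOH, 5% DMSO, 1 drop Tween-80, 25% PEG400 in PBS. Oral bioavailability, iv half-life, oral AUC and Cmax derived from plasma profiles.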
# [17] = Half life in CD1 mouse at 3 mg/kg, iv; assay type: ADME, organism-based; design: dose 3 mg/kg, route intravenous; conditions: in vivo; outline: as §4
# [18] = AUC in CD1 mouse at 10 mg/kg, po; assay type: ADME, organism-based; design: dose 10 mg/kg, route oral; conditions: plasma; outline: as §4
# [19] = Cmax in CD1 mouse at 10 mg/kg, po; assay type: ADME, organism-based; design: dose 10 mg/kg, route oral; conditions: in vivo; outline: as §4
# [20] = Volume of distribution at steady state in CD1 mouse at 10 mg/kg; assay type: ADME, organism-based; design: dose 10 mg/kg; conditions: in vivo, read-out: Vdss
# [21] = Clearance in CD1 mouse at 10 mg/kg; assay type: ADME, organism-based; design: dose 10 mg/kg; conditions: in vivo
# Outline: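 Mouse pharmacokinetics. Oral dose of 10 mg/kg in 2.5% EtOH, 1 drop Tween-80 and 25% PEG400 in PBS. Intravenous dose of 3 mg/kg in 2.5% EtOH, 5% DMSO, 1 drop Tween-80 and 25% PEG400 in PBS.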
# [22] = Oral bioavailability in Sprague-Dawley rat at 5 mg/kg; assay type: ADME, organism-based; conditions: in vivo
# [23] = Half life in Sprague-Dawley rat at 5 mg/kg, iv; assay type: ADME, organism-based; design: dose 5 mg/kg, route intravenous; conditions: in vivo
# [24] = AUC in Sprague-Dawley rat at 5 mg/kg, po; assay type: ADME, organism-based; design: dose 5 mg/kg, route oral; conditions: plasma
# [25] = Cmax in Sprague-Dawley rat at 5 mg/kg, po; assay type: ADME, organism-based; design: dose 5 mg/kg, route oral; conditions: in vivo
structure (smiles),measurement,setting,value
C[C@]1(c2nc3c(C(N)=O)cccc3[nH]2)CCCN1 [VELIPARIB],fraction unbound at 5 µM,[1],0.59
same,fraction unbound at 5 µM,[2],0.59
same,Activity,B16-F10 [3],2452 mm3
same,TGI,B16-F10 [4],28%
same,TGI,B16-F10 [5],64%
same,TGI,B16-F10 [6],60%
same,TGI,B16-F10 [7],43%
same,TGI,MX1 [8],21%
same,TGI,MX1 [9],58%
same,TGI,MX1 [10],17%
same,TGI,MX1 [11],31%
same,TGI,MX1 [12],33%
same,TGI,MX1 [13],61%
same,TGI,MX1 [14],91%
same,TGI,MX1 [15],78%
same,bioavailability,[16],92%
same,half-life,[17],1.6 h
same,AUC,[18],2200 ng·h/mL
same,Cmax,[19],1600 ng/mL
same,Vd,[20],9.4 L/kg
same,clearance,[21],68.3 mL/min/kg
same,bioavailability,[22],61%
same,half-life,[23],1.2 h
same,AUC,[24],1500 ng·h/mL
same,Cmax,[25],500 ng/mL
